One may read the inhibition as the change of the read-out against control, counted positive when it falls. A high value points to a strong effect.

This is an account of results in ChEMBL document CHEMBL2158002, “Small-molecular inhibitors of Ca²⁺-induced mitochondrial permeability transition (MPT) derived from muscle relaxant dantrolene” (2012).

Each structure is given as a SMILES string.

The subject of test [1] is HL-60. Description: Inhibition of Ca2+-induced mitochondrial permeability transition in human HL60 cells at 25 uM after 40 mins relative to control. Type of test: functional. The settings on record: HL-60, 40 min. Put shortly: (§1)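 Mitochondria were isolated from human leukaemia HL-60 cells, which were grown in RPMI1640 with 5% heat-inactivated FBS and penicillin/streptomycin at 37 °C under 5% CO2. Swelling was then triggered with 250 µM CaCl2 (final) and followed as the change in OD540 at 30 °C. Inhibition % at 40 min was scaled between no-CaCl2 (100%) and CaCl2-only (0%) controls.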

For test [2], the system named is HL-60. The test is described as follows: Inhibition of Ca2+-induced mitochondrial permeability transition in human HL60 cells at 50 uM after 40 mins relative to control. Type of test: functional. As to conditions: HL-60, 40 min. Put shortly: as §1

As to `Nc1cccc(CN2C(=O)CN(/N=C/c3ccc(-c4cc(Cl)cc(Cl)c4)o3)C2=O)c1`, 25 µM produced 14% inhibition in the test on HL-60 [1].
On to `Nc1cccc(CN2C(=O)CN(NC(=O)c3ccc(-c4cc(Cl)cc(Cl)c4)o3)C2=O)c1`, for which at 50 µM the inhibition with HL-60 [2] was 48%. Further, 25 µM produced 35% inhibition in the test with HL-60 [1].
`CN1C(=O)CN(NC(=O)c2ccc(-c3cc(Cl)cc(Cl)c3)o2)C1=O`: the inhibition at 25 µM in the test on HL-60 [1] is 8.5%.
As to `Nc1cccc(CN2C(=O)CN(NC(=O)c3ccc(-c4ccc(Cl)cc4)o3)C2=O)c1`, testing at 50 µM in the test on HL-60 [2] gave an inhibition of 20%.
`CN1C(=O)CN(/N=C/c2ccc(-c3cc(Cl)cc(Cl)c3)o2)C1=O`: 25 µM produced 23% inhibition in the test with HL-60 [1].
In the case of `O=C(NN1CC(=O)N(Cc2ccncc2)C1=O)c1ccc(-c2cc(Cl)cc(Cl)c2)o1`, in the test with HL-60 [2], the inhibition at 50 µM is 8.7%.
With `Nc1cccc(CN2C(=O)CN(NC(=O)c3ccc(-c4cccc(C(F)(F)F)c4)o3)C2=O)c1`, the inhibition at 25 µM with HL-60 [1] worked out at 6.5%.
The compound `O=C(NN1CC(=O)N(Cc2cccnc2)C1=O)c1ccc(-c2cc(Cl)cc(Cl)c2)o1` came in with an inhibition at 50 µM in the test with HL-60 [2] of 71%.
The compound `Nc1cccc(CN2C(=O)CN(NC(=O)c3ccc(-c4ccccc4)o3)C2=O)c1` showed an inhibition at 50 µM in the test on HL-60 [2] of 19%.
In turn, `Nc1cccc(CN2C(=O)CN(NC(=O)c3ccc(-c4cccc(Br)c4)o3)C2=O)c1` returned an inhibition at 50 µM in the test with HL-60 [2] of 11%.
In turn, `Nc1cccc(CN2C(=O)CN(NC(=O)c3ccc(-c4cccc(Cl)c4)o3)C2=O)c1` showed an inhibition at 25 µM with HL-60 [1] of 16%.
`O=C1CN(/N=C/c2ccc(-c3ccc([N+](=O)[O-])cc3)o2)C(=O)N1` [DANTROLENE SODIUM] came in with an inhibition at 25 µM in the test on HL-60 [1] of 13%.
Still for that read-out and setting: the value for `Nc1cccc(CN2C(=O)CN(/N=C/c3ccc(-c4cccc(Cl)c4)o3)C2=O)c1` was 14%; that for `CN1C(=O)CN(/N=C/c2ccc(-c3cccc(Cl)c3)o2)C1=O` was 6%.
As to `Nc1ccc(CN2C(=O)CN(NC(=O)c3ccc(-c4cc(Cl)cc(Cl)c4)o3)C2=O)cc1`, in the test with HL-60 [2], the inhibition at 50 µM was 46%.
Regarding `CN1C(=O)CN(NC(=O)c2ccc(-c3cccc(Cl)c3)o2)C1=O`, the inhibition at 25 µM in the test with HL-60 [1] amounted to 2%.
